Assay results from ChEMBL document CHEMBL1151925, “Design and synthesis of enediyne-peptide conjugates and their inhibiting activity against chymotrypsin” (Bioorg Med Chem, 2009).
Active and inactive are the calls of the source. No cut-off for these calls is given here.

Legend:
[1] = Inhibition of alpha-chymotrypsin assessed as decrease in proteolysis of BSA at 1 mg/ml after 60 mins by SDS-PAGE
Outline: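 Chymotrypsin digestion of BSA (1 mg/ml stock) in 0.01 M phosphate buffer at 38 °C, with free enzyme or enzyme preincubated with inhibitor. Digestion fragments resolved by SDS–PAGE with Coomassie Brilliant Blue staining. Loss of the intact BSA band and appearance of hydrolysed fragments were scored.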

[2] = Inhibition of alpha-chymotrypsin assessed as decrease in proteolysis of BSA at 8.5 uM to 34 uM by Lowry method
Outline: (§1)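 BSA (1 mg/ml stock) in 0.01 M phosphate buffer digested with chymotrypsin (1 mg/ml solution) at 38 °C for a set time, free enzyme or enzyme preincubated with inhibitor at three concentrations. Undigested BSA precipitated with 4% trichloroacetic acid and removed by centrifugation. Hydrolysed products in the supernatant quantified by Lowry method and compared with the uninhibited control.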

[3] = Inhibition of alpha-chymotrypsin by Lineweaver-Burke plot analysis
Outline: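 Chymotrypsin kinetics followed by UV-vis using N-benzoyl tyrosine ethyl ester substrate at 169–340 µM in 80 mM Tris HCl, pH 7.8, with CaCl2. Inhibitor varied across several concentrations. Reciprocal initial rate plotted against reciprocal substrate concentration (Lineweaver–Burk) to assign inhibition type and derive Ki.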

[4] = Inhibition of alpha-chymotrypsin assessed as decrease in proteolysis of BSA at 93 uM to 372 uM by Lowry method; outline: as §1
[5] = Inhibition of alpha-chymotrypsin assessed as decrease in proteolysis of BSA at 80 uM to 320 uM by Lowry method; outline: as §1
[6] = Inhibition of alpha-chymotrypsin assessed as decrease in proteolysis of BSA at 5.9 uM to 35 uM by Lowry method; outline: as §1
[7] = Inhibition of alpha-chymotrypsin assessed as decrease in proteolysis of BSA at 10.23 uM to 40.9 uM by Lowry method; outline: as §1
[8] = Inhibition of alpha-chymotrypsin assessed as decrease in proteolysis of BSA at 4.6 uM to 7.7 uM by Lowry method; outline: as §1

| Activity [1] | Ki [3] [µM] | Compound | further results |
| --- | --- | --- | --- |
| Active | 12 | C[C@H](NC(=O)OC(C)(C)C)C(=O)N[C@@H](Cc1ccccc1)C(=O)NCCC#Cc1ccccc1C#CC=O | Activity [2]: Active |
| inactive |  | CC(C)(C)OC(=O)N[C@@H](Cc1ccccc1)C(=O)OCC(=O)N1CCCCC1 | Activity [4]: inactive |
| inactive |  | CC(C)(C)OC(=O)N[C@@H](Cc1ccccc1)C(=O)N1CCc2ccccc2C1 | Activity [5]: inactive |
| Active | 30 | CC(C)(C)OC(=O)N[C@@H](Cc1ccccc1)C(=O)OCC(=O)N1CC#Cc2ccccc2C#CCC1 | Activity [6]: Active |
| Active |  | CC(C)(C)OC(=O)N[C@@H](Cc1ccccc1)C(=O)OCC(=O)N1CC#C/C=C\C#CCC1 | Activity [7]: Active |
| Active | 3 | CC(C)(C)OC(=O)N[C@@H](Cc1ccccc1)C(=O)N1CC#Cc2ccccc2C#CCC1 | Activity [8]: Active |
